Experimental data published in BindingDB's records for doi:10.1021/np070447m (2008).

How the values were obtained:
[1] = target: Vascular endothelial growth factor receptor 3 (Homo sapiens, UniProt P35916); assay: Inhibition of recombinant VEGFR3
Procedure, shortened: (§1)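 Purified recombinant kinase, 50 µL reaction. 1 µM [γ-33P]-ATP with substrate; compound added in 10% DMSO. Tested over several concentrations; IC50 in g/mL.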

[2] = target: Casein kinase II subunit alpha (Homo sapiens, UniProt P68400); assay: Inhibition of recombinant CK2alpha1; procedure, shortened: as §1
[3] = target: Cyclin-dependent kinase 2 (Homo sapiens, UniProt P24941); assay: Inhibition of recombinant CDK2/CycA; procedure, shortened: as §1
Focal adhesion kinase 1 = Focal adhesion kinase 1 (Homo sapiens, UniProt Q05397); assay: Inhibition of recombinant FAK
Aurora kinase A = target: T1, Aurora kinase A (Homo sapiens, UniProt O14965); assay: Inhibition of recombinant Aurora A; procedure, shortened: as §1
T1 sequence (O14965 whole entry): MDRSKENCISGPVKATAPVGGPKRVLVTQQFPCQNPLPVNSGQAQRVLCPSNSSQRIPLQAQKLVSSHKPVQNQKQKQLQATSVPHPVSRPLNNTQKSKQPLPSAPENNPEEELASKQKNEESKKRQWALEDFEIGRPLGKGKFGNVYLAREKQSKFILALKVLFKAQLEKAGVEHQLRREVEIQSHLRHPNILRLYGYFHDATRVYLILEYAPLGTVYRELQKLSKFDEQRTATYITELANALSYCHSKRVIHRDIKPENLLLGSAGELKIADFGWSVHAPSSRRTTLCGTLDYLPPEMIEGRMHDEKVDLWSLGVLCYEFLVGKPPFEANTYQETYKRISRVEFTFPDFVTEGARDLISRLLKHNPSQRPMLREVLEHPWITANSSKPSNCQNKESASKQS

[4] = target: T2, Receptor-type tyrosine-protein kinase FLT3 (Homo sapiens, UniProt P36888); assay: Inhibition of recombinant FLT3; procedure, shortened: as §1
T2 sequence (P36888 whole entry): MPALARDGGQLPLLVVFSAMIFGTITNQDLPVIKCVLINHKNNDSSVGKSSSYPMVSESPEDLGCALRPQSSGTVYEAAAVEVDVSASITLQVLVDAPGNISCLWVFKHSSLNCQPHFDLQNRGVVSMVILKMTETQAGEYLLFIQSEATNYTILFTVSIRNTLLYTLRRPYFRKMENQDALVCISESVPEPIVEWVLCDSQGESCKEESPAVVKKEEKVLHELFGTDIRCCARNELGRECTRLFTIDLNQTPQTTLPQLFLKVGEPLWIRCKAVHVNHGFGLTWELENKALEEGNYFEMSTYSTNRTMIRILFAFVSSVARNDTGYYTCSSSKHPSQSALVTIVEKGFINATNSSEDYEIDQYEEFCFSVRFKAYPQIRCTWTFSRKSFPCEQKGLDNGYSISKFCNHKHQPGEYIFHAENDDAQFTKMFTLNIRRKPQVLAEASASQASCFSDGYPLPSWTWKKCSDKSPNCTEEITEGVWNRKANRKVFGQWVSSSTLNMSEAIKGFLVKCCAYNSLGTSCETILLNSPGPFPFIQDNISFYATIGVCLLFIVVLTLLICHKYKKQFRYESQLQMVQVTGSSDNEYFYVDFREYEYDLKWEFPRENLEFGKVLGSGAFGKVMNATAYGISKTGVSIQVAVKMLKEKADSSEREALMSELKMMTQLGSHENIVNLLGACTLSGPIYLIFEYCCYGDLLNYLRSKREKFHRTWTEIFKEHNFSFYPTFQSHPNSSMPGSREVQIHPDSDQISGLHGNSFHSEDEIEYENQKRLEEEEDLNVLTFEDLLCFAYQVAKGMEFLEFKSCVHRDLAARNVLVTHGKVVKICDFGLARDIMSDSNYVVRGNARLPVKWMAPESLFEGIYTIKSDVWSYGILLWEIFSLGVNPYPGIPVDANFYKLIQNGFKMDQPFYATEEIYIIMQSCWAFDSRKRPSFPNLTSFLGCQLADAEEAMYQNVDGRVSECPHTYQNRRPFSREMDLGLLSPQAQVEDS

[5] = target: Proto-oncogene tyrosine-protein kinase Src (Homo sapiens, UniProt P12931); assay: Inhibition of recombinant SRC; procedure, shortened: as §1
[6] = target: T3, NUAK family SNF1-like kinase 1 (Homo sapiens, UniProt O60285); assay: Inhibition of recombinant ARK5
T3 sequence (O60285 whole entry): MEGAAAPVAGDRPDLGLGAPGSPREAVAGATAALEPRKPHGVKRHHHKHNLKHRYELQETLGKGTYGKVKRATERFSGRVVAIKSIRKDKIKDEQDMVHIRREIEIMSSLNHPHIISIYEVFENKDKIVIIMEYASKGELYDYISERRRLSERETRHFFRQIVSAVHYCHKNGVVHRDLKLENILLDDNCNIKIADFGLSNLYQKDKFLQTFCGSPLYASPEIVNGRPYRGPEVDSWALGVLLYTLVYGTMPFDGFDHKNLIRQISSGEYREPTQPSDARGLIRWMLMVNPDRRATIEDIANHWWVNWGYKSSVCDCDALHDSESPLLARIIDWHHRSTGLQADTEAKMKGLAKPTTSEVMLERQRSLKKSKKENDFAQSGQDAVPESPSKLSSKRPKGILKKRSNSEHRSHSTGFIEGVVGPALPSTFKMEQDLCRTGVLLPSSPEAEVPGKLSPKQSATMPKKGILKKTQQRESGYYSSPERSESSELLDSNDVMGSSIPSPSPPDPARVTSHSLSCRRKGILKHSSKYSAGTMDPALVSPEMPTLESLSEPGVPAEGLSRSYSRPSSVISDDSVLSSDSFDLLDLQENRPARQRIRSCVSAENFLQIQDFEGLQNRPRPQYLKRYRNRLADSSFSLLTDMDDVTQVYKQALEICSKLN

[7] = target: Cyclin-dependent kinase 4/G1/S-specific cyclin-D1 (Homo sapiens, UniProt P11802); assay: Inhibition of recombinant CDK4/CycD1
[8] = target: Hepatocyte growth factor receptor (Homo sapiens, UniProt P08581); assay: Inhibition of recombinant MET
[9] = target: Insulin-like growth factor 1 receptor (Homo sapiens, UniProt P08069); assay: Inhibition of recombinant IGF1R; procedure, shortened: as §1
[10] = target: Serine/threonine-protein kinase B-raf (Homo sapiens, UniProt P15056, V600E); assay: Inhibition of recombinant B-RAF-V600E mutant; procedure, shortened: as §1
Aurora kinase B = Aurora kinase B (Homo sapiens, UniProt Q96GD4); assay: Inhibition of recombinant Aurora B; procedure, shortened: as §1

Sequence of Hepatocyte growth factor receptor (P08581 whole entry): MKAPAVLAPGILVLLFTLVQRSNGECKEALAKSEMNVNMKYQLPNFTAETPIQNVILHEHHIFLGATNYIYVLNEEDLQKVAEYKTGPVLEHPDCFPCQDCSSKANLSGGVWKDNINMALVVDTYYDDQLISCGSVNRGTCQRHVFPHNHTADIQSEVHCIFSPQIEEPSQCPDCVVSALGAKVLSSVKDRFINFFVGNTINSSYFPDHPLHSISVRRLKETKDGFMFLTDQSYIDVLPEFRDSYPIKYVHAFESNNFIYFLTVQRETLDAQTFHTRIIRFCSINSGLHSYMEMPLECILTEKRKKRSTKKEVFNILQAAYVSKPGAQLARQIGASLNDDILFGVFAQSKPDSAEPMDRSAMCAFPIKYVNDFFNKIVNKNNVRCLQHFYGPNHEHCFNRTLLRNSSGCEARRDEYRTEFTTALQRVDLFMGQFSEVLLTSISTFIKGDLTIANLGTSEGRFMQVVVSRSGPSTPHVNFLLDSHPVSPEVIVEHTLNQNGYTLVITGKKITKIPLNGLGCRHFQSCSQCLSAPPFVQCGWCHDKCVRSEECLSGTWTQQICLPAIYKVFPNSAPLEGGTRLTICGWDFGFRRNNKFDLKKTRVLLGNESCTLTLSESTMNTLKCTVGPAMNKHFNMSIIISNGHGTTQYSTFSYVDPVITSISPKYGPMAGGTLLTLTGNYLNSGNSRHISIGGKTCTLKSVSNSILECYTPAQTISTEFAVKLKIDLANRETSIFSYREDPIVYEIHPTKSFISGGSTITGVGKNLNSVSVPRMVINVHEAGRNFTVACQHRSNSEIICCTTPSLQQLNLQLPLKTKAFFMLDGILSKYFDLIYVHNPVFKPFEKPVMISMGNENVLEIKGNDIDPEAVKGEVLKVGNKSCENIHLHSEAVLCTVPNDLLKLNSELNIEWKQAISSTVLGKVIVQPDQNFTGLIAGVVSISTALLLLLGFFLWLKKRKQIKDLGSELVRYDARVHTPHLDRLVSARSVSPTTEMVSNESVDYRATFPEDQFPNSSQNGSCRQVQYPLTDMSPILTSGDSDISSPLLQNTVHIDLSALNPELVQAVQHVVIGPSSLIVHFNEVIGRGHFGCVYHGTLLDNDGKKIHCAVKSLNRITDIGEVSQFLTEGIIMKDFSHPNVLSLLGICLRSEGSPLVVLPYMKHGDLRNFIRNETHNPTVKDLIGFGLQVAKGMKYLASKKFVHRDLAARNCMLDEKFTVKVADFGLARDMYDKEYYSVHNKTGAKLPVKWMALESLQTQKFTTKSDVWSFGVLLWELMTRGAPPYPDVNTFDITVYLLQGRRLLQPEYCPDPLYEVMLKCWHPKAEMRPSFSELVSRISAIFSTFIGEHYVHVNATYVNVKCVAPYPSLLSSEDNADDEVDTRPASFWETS
Sequence of Insulin-like growth factor 1 receptor (P08069 31-736 limits assumed): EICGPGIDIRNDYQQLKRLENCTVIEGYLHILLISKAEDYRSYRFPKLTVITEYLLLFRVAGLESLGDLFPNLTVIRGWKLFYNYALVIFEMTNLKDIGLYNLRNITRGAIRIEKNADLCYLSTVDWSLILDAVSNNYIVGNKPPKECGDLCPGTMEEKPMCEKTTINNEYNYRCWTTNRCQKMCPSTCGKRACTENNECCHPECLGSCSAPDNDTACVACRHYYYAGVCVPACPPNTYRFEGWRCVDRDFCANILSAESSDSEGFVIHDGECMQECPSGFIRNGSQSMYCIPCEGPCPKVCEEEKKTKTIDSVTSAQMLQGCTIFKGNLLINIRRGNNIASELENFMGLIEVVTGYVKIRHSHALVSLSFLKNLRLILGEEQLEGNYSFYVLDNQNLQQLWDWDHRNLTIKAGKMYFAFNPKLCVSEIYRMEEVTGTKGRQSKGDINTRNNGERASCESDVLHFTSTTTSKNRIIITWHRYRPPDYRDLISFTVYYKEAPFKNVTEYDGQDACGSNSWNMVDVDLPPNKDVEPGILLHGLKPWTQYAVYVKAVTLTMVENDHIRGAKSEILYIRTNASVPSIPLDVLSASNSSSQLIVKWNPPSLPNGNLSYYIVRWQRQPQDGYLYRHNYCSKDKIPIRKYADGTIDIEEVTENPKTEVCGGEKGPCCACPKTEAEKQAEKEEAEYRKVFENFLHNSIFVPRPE
Sequence of Insulin-like growth factor 1 receptor (P08069 741-1367 limits assumed): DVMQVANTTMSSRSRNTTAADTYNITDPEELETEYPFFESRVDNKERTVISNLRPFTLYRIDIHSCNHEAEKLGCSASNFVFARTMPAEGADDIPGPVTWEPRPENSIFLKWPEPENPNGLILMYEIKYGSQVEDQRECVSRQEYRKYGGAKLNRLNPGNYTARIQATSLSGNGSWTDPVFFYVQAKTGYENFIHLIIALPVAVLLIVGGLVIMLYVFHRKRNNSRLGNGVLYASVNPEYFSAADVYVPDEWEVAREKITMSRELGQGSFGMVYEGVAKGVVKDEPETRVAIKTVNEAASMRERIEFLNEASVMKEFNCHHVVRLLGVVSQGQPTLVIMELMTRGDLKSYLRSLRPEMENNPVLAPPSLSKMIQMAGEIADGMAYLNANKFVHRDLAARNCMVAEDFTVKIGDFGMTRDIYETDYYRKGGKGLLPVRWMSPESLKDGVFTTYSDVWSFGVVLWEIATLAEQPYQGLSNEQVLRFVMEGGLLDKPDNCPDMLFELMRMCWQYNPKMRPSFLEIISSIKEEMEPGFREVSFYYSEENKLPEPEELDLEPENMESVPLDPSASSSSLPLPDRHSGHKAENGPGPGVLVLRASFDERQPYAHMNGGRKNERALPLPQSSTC
Sequence of Serine/threonine-protein kinase B-raf (P15056 2-766 V600E limits assumed): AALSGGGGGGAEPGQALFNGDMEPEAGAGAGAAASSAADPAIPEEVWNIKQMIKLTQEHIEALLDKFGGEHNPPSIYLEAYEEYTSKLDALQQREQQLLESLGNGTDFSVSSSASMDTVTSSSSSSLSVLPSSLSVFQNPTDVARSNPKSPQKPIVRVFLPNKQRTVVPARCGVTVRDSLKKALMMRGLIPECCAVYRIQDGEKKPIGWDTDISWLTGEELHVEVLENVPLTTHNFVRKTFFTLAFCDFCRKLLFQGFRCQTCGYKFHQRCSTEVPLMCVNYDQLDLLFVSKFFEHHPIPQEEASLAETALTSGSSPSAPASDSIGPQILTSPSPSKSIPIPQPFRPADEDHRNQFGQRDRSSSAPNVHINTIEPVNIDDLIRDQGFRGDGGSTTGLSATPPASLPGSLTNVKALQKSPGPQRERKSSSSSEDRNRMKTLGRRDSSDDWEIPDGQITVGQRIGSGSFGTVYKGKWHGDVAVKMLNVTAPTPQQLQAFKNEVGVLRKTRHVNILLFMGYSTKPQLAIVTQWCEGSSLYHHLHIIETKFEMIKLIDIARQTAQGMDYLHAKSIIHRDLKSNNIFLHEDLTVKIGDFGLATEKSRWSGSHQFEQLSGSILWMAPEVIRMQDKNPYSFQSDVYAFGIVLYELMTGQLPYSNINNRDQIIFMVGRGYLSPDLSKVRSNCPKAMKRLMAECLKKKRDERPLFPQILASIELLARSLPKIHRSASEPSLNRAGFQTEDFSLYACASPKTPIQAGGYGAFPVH
Sequence of Proto-oncogene tyrosine-protein kinase Src (P12931 2-536 limits assumed): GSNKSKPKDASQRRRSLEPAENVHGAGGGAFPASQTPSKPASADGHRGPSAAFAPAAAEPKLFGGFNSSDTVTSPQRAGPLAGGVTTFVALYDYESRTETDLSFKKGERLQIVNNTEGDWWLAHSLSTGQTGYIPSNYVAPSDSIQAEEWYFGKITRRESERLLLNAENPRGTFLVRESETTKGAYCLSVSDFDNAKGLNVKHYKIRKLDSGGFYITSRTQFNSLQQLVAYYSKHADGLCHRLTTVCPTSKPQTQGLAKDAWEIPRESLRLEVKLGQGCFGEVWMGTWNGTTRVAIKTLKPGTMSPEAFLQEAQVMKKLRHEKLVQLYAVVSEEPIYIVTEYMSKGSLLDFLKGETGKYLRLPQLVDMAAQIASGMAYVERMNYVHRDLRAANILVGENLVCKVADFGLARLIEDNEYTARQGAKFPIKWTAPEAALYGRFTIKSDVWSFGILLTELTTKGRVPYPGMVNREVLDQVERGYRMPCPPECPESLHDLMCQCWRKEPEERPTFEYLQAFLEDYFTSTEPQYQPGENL
Sequence of Focal adhesion kinase 1 (Q05397 whole entry): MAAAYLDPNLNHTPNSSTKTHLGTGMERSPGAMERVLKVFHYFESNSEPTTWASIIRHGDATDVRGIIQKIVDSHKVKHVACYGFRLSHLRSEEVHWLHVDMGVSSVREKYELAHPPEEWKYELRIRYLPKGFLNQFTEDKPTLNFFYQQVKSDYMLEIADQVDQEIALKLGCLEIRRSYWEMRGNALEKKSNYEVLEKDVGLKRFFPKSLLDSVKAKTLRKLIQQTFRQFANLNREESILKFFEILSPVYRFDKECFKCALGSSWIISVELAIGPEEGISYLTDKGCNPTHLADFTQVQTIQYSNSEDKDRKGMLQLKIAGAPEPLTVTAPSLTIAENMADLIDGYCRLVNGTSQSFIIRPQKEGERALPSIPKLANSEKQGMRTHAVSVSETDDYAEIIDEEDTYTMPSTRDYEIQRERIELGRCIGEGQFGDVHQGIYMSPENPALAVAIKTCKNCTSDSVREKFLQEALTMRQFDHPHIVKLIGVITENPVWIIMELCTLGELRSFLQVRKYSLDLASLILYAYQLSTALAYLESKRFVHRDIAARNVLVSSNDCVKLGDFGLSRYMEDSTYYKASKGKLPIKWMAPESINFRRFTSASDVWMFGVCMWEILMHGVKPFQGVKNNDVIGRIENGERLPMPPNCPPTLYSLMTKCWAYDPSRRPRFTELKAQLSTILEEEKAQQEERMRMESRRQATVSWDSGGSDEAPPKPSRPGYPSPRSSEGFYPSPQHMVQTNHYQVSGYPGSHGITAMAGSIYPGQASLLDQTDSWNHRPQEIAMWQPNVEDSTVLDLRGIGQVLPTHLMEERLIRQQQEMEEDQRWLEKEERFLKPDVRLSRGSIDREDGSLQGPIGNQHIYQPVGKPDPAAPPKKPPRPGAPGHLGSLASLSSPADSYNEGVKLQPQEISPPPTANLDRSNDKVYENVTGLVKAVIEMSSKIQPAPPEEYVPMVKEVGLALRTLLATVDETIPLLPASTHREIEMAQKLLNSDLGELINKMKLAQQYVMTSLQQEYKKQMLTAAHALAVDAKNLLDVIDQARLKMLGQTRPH

Compound | IC50 [1] | IC50 [2] | IC50 [3] | IC50 (Focal adhesion kinase 1) | IC50 (Aurora kinase A) | IC50 [4] | IC50 [5] | IC50 [6] | IC50 [7] | IC50 [8] | IC50 [9] | IC50 [10] | IC50 (Aurora kinase B)
COc1cc(O)c2c(c1)C1(OC2=O)C(=O)C(=O)CC1C (stereo unspecified) [TALAROFLAVONE] | > 36.2 µM | > 36.2 µM | > 36.2 µM | > 36.2 µM | > 36.2 µM | > 36.2 µM | > 36.2 µM | > 36.2 µM | > 36.2 µM | > 36.2 µM | > 36.2 µM | > 36.2 µM | > 36.2 µM
COc1cc(O)c2c(c1)-c1cc(O)c(O)cc1COC2=O [Alterlactone] | > 34.6 µM | > 34.6 µM | > 34.6 µM | > 34.6 µM | > 34.6 µM | > 34.6 µM | > 34.6 µM | > 34.6 µM | > 34.6 µM | > 34.6 µM | > 34.6 µM | > 34.6 µM | > 34.6 µM
